Experimental data taken from ChEMBL document CHEMBL2176974, “A bactericidal guanidinomethyl biaryl that alters the dynamics of bacterial FtsZ polymerization” (J Med Chem, 2012).
Where a chain is given by its changes, count along the chain named. Converted amounts (≈) assume the structure as drawn. The source made the active and inactive calls. The calls are words filed in the database; no cut-off is given here.

What was measured:
[1] = target: T1, Cell division protein FtsZ (Staphylococcus aureus) (UniProt P0A031); assay: Stimulation of Staphylococcus aureus FtsZ assembly and bundling at 20 ug/mL by transmission electron microscopy
T1 sequence (whole entry): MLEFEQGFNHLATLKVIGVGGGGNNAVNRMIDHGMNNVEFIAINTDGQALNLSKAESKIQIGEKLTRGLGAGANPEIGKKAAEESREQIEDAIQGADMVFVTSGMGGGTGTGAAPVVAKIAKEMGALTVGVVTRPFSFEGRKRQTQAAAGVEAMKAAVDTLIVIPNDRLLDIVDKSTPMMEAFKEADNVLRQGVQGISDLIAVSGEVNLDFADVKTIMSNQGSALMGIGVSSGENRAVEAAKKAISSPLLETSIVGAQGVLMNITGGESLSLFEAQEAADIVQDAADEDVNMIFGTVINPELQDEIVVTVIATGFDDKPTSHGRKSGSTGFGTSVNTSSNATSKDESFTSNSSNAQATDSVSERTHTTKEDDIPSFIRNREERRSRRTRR
Summary of the method: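 SaFtsZ polymerized with 20 μg/mL compound under light-scattering assay conditions (10 μM protein, 1 mM GTP, 1 mM CaCl2, pH 7.4). Reaction diluted 1:10 in polymerization buffer, applied to glow-discharged Formvar/carbon grids, negatively stained with 1% phosphotungstic acid for 1 min, and imaged by TEM at 80 kV.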

[2] = tested on: T2, Cell division protein FtsZ (Staphylococcus aureus), P0A031 [E185A]; assay: Binding affinity to Staphylococcus aureus FtsZ E185A mutant self-polymerization at 20 ug/mL by microtiter plate-based light scattering assay
T2 sequence (whole entry): T1 sequence (whole entry) with E185A

[3] = target: T3, Cell division protein FtsZ (Escherichia coli K-12, UniProt P0A9A6); assay: Binding affinity to Escherichia coli FtsZ at 25 degC by fluorescence anisotropy assay; conditions: read-out: Kd
T3 sequence (P0A9A6 whole entry): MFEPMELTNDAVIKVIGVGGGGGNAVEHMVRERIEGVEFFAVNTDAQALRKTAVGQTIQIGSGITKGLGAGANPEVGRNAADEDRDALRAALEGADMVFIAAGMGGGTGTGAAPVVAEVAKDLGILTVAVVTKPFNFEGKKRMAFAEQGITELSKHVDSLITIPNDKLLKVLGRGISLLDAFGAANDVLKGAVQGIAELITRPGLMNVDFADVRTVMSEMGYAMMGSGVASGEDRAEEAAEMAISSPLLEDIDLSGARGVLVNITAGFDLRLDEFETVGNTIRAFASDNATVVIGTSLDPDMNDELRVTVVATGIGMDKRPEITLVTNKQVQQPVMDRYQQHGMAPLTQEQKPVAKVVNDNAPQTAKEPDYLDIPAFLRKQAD

[4] = tested on: Klebsiella pneumoniae; assay: Antimicrobial activity against Klebsiella pneumoniae ATCC 13883 incubated for 24 hrs by broth microdilution method; type: functional; conditions: ATCC 13883, 24 h
Summary of the method: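 CLSI broth microdilution. Log-phase bacteria at 10⁵ CFU/mL were added to 2-fold serial dilutions (64 to 0.016 μg/mL) in cation-adjusted Mueller-Hinton broth. Plates were incubated aerobically for 24 h at 37 °C and growth was read as OD600. MIC is the lowest concentration giving 90% growth inhibition.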

[5] = tested on: Staphylococcus aureus; assay: Bactericidal activity against methicillin-sensitive Staphylococcus aureus 8325-4 at 8 times MIC measured within 6 hrs post dose for 24 hrs assessed as log reduction in bacterial CFU by time kill study; type: functional
Summary of the method: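 Exponentially growing S. aureus 8325-4 was diluted in CAMH broth to 10⁵–10⁶ CFU/mL. […] Samples taken at 2, 4 and 6 h were pelleted or diluted, then plated on TSA. Colonies were counted after 24 h at 37 °C. Points are the mean of two independent measurements.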

[6] = Binding affinity to Enterococcus faecalis FtsZ at 25 degC by fluorescence anisotropy assay; conditions: read-out: Kd
[7] = tested on: T4, Cell division protein FtsZ (Staphylococcus aureus), P0A031 [I228R]; assay: Binding affinity to Staphylococcus aureus FtsZ I228R mutant self-polymerization at 10 ug/mL by microtiter plate-based light scattering assay
T4 sequence (whole entry): T1 sequence (whole entry) with I228R

[8] = tested on: Staphylococcus aureus; assay: microbe, parasite or virus in culture; type: functional; conditions: ATCC 33591, 24 h
[9] = tested on: T2, Cell division protein FtsZ (Staphylococcus aureus), P0A031 [E185A]; assay: Binding affinity to Staphylococcus aureus FtsZ E185A mutant self-polymerization at 10 ug/mL by microtiter plate-based light scattering assay
[10] = tested on: T4, Cell division protein FtsZ (Staphylococcus aureus), P0A031 [I228R]; assay: Binding affinity to Staphylococcus aureus FtsZ I228R mutant self-polymerization at 20 ug/mL by microtiter plate-based light scattering assay
[11] = tested on: T5, Cell division protein FtsZ (Staphylococcus aureus), P0A031 [G196A]; assay: Binding affinity to Staphylococcus aureus FtsZ G196A mutant self-polymerization at 20 ug/mL by microtiter plate-based light scattering assay
T5 sequence (whole entry): T1 sequence (whole entry) with G196A

CC(C)(C)c1ccc(-c2cccc(CNC(=N)N)c2)cc1
Activity [1]: Active
Activity [2]: inactive
Kd [3]: 3.8 µM
MIC [4]: 32 µg/mL (≈ 114 µM)
FC [5]: 4
Kd [6]: 21.8 µM
Activity [7]: Active
MIC [8]: 1 µg/mL (≈ 3.55 µM)
Activity [9]: inactive
Activity [10]: Active
Activity [11]: Active
